Our source for the MIC values is ChEMBL document CHEMBL1125632, “Synthesis and copper-dependent antimycoplasmal activity of amides and amidines derived from 2-amino-1,10-phenanthroline” (1991).

Assay [1] concerns Mycoplasmoides gallisepticum. As to the kind of experiment: Minimum inhibitory concentration measured against Mycoplasma gallisepticum K514 in the presence of extra copper. In kind it is functional. The procedure, abridged:
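M. gallisepticum K514 grown in modified Adler medium (peptone, yeast extract, glucose, horse serum, benzylpenicillin, phenol red, pH 8.0) with CuSO4 at 40 μM final. Compounds in DMSO (1.25% final), serial 2-fold dilutions in duplicate over 3 nM–100 μM. 3 mL medium plus 1 mL fresh culture, incubated 24 h at 37 °C. MIC is the lowest concentration with no phenol-red colour change.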

Assay [2] deals with Mycoplasmoides gallisepticum. The assay is described as follows: Minimum inhibitory concentration measured against Mycoplasma gallisepticum K514 in the absence of extra copper. It counts as functional. The procedure, abridged:
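M. gallisepticum K514 grown in modified Adler medium (peptone, yeast extract, glucose, heat-inactivated horse serum, benzylpenicillin, phenol red, pH 8.0). No added copper. Compounds dissolved in DMSO (final 1.25%) and tested as serial 2-fold dilutions in duplicate, 3 nM to 100 μM. Tubes with 3 mL medium received 1 mL fresh culture and were held 24 h at 37 °C. MIC is the lowest concentration giving no indicator colour change.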

Values after ≈ are worked out from the molar mass of the structure shown.

As usually defined, the MIC is the least concentration at which growth counts as inhibited. On to `O=C(Nc1ccc2ccc3ccc(NC(=O)c4ccccc4)nc3c2n1)c1ccccc1`, for which the figures for the MIC in assay [1] and in assay [2] were 0.05 µM and greater than 100 µM, respectively. Turning to `CCCCCCCCCC(=O)Nc1ccc2ccc3cccnc3c2n1`, the minimal inhibitory concentration (MIC) in assay [1] was 0.37 µM; in assay [2], greater than 100 µM. As for `CCCCc1ccc2ccc3ccc(NC(=O)c4ccc(C)cc4)nc3c2n1`, the values for the MIC in assay [1] and in assay [2] were 0.37 µM and greater than 100 µM, respectively. Take `Nc1ccc2ccc3ccc(N)nc3c2n1`: the minimal inhibitory concentration (MIC) in assay [1] is 0.8 µM; in assay [2] it was greater than 100 µM.

Turning to `CCCCC(CC)C(=O)Nc1ccc2ccc3cccnc3c2n1` (configuration not stated), the minimal inhibitory concentration (MIC) is 0.23 µM in assay [1] and greater than 100 µM in assay [2]. As to `CCCCc1ccc2ccc3ccc(NC(=O)c4ccc(Cl)cc4)nc3c2n1`, the minimum inhibitory concentration (MIC) in assay [1] is 0.75 µM; in assay [2], greater than 100 µM. In the same order, the values of `O=C(Nc1ccc2ccc3cccnc3c2n1)c1ccc(Cl)c(Cl)c1` are 0.095 µM and greater than 100 µM. In the same order, the values of `N=C(Nc1ccc2ccc3cccnc3c2n1)c1ccc(Cl)cc1` are 0.2 µM and greater than 100 µM. Turning to `N=C(Nc1ccc2ccc3cccnc3c2n1)c1ccccc1`, the minimum inhibitory concentration (MIC) in assay [1] is 0.2 µM; in assay [2], greater than 100 µM. Take `O=C(Nc1ccc2ccc3cccnc3c2n1)c1ccccc1`: the MIC in assay [1] is 0.023 µM; in assay [2] it was greater than 100 µM. In the same order, the values of `Nc1ccc2ccc3cccnc3c2n1` are 3.1 µM and greater than 100 µM.

For `CCCCc1ccc2ccc3ccc(NC(=O)c4ccc(Cl)c(Cl)c4)nc3c2n1`, the MIC in assay [1] is 1.5 µM; in assay [2] it was greater than 100 µM. With CUPRIC SULFATE, inhibition of growth in assay [2] (MIC) required 700 µM. In the case of `CCCCc1ccc2ccc3ccc(NC(=O)c4ccccc4)nc3c2n1`, the figures for the MIC in assay [1] and in assay [2] were 0.2 µM and greater than 100 µM, respectively. In the same order, the values of `N=C(Nc1ccc2ccc3cccnc3c2n1)c1ccc(Cl)c(Cl)c1` are 0.2 µM and greater than 100 µM. In the same order, the values of `CC[C@H]1OC(=O)C[C@@H](O)[C@H](C)[C@@H](O[C@@H]2O[C@H](C)[C@@H](O[C@H]3C[C@@](C)(O)[C@@H](O)[C@H](C)O3)[C@H](N(C)C)[C@H]2O)[C@@H](CC=O)C[C@@H](C)C(=O)/C=C/C(C)=C/[C@@H]1CO[C@@H]1O[C@H](C)[C@@H](O)[C@@H](OC)[C@H]1OC` [TYLOSIN] are 0.1 µM and 0.1 µM (≈ 0.0916 µg/mL). In the same order, the values of `Cc1ccc(C(=O)Nc2ccc3ccc4cccnc4c3n2)cc1` are 0.023 µM and greater than 100 µM. On to `O=C(Nc1ccc2ccc3cccnc3c2n1)c1ccc(Cl)cc1`, for which the MIC in assay [1] was 0.023 µM; in assay [2] it was greater than 100 µM. In the same order, the values of `COc1ccc(C(=O)Nc2ccc3ccc4cccnc4c3n2)cc1` are 0.046 µM and greater than 100 µM.
